Measured values from ChEMBL document CHEMBL1629640, “Antimicrobial activities of jadomycin B and structurally related analogues” (2009).
Converted amounts (≈) assume the structure as drawn.

How the values were obtained:
[1] = tested on: Staphylococcus aureus; experiment: Antimicrobial activity against Staphylococcus aureus C622 by broth microdilution method; type: functional
Outline: (§1)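 Preliminary MIC screen by twofold serial broth microdilution in Mueller-Hinton broth, 0.5% DMSO final, with a DMSO-only control. Overnight mid-log cultures were diluted 100-fold, grown 4 h, then diluted 10−6 and added to wells. Plates were incubated overnight and growth read visually. Inhibition was defined as growth ≤ half of control. Three replicates per strain.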

[2] = tested on: Staphylococcus aureus; experiment: Antimicrobial activity against methicillin-resistant Staphylococcus aureus C623 by broth microdilution method; type: functional; outline: as §1
[3] = tested on: Staphylococcus aureus; experiment: Antimicrobial activity against Staphylococcus aureus 305 by broth microdilution method; type: functional; outline: as §1
[4] = tested on: Staphylococcus aureus; experiment: Antimicrobial activity against Staphylococcus aureus Becker CP8 by broth microdilution method; type: functional; outline: as §1
[5] = tested on: Staphylococcus epidermidis; experiment: Antimicrobial activity against Staphylococcus epidermidis C960 by broth microdilution method; type: functional
Outline: (§2)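 Preliminary screen by broth microdilution. Jadomycins dissolved in 100% DMSO and diluted to a 2.56 mg ml−1 working stock in 5% DMSO. First well held 0.5% DMSO final, followed by twofold serial dilutions in broth. A DMSO-only control was included. Strains were grown in Mueller-Hinton broth to mid-log, diluted 100-fold, incubated 4 h, then diluted 10−6. Plates were incubated overnight and growth was read visually. MIC defined as growth ≤ half of control. Three replicates.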

[6] = tested on: Staphylococcus epidermidis; experiment: Antimicrobial activity against Staphylococcus epidermidis isolate C621 by broth microdilution method; type: functional; outline: as §2
[7] = tested on: Pseudomonas aeruginosa; experiment: Antimicrobial activity against Pseudomonas aeruginosa H187 by broth microdilution method; type: functional; outline: as §2
[8] = tested on: Pseudomonas aeruginosa; experiment: Antimicrobial activity against Pseudomonas aeruginosa H188 by broth microdilution method; type: functional; outline: as §2
[9] = tested on: Enterococcus faecalis; experiment: Antimicrobial activity against Enterococcus faecalis C625 by broth microdilution method; type: functional; outline: as §2
[10] = tested on: Bacillus subtilis; experiment: Antimicrobial activity against Bacillus subtilis C971 by broth microdilution method; type: functional; outline: as §2
[11] = tested on: Staphylococcus aureus; experiment: Antimicrobial activity against Staphylococcus aureus ATCC 55804 by broth microdilution method
[12] = tested on: Staphylococcus aureus; experiment: Antimicrobial activity against methicillin-resistant Staphylococcus aureus C623 by CLSI method; type: functional
Outline: (§3)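 MIC by CLSI broth microdilution in cation-adjusted Mueller-Hinton broth at 5 × 10^5 CFU ml−1 final (5 × 10^4 CFU/well).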

[13] = tested on: Staphylococcus aureus; experiment: Antimicrobial activity against Staphylococcus aureus 305 by CLSI method; type: functional; outline: as §3
[14] = tested on: Staphylococcus epidermidis; experiment: Antimicrobial activity against Staphylococcus epidermidis C960 by CLSI method; type: functional

Structure (SMILES) | MIC [1] [µg/mL] | MIC [2] [µg/mL] | MIC [3] [µg/mL] | MIC [4] [µg/mL] | MIC [5] [µg/mL] | MIC [6] [µg/mL] | MIC [7] [µg/mL] | MIC [8] [µg/mL] | MIC [9] [µg/mL] | MIC [10] [µg/mL] | MIC [11] [µg/mL] | MIC [12] [µg/mL] | MIC [13] [µg/mL] | MIC [14] [µg/mL]
CC[C@H]1OC(=O)[C@H](C)[C@@H](O[C@H]2C[C@@](C)(OC)[C@@H](O)[C@H](C)O2)[C@H](C)[C@@H](O[C@@H]2O[C@H](C)C[C@H](N(C)C)[C@H]2O)[C@](C)(O)C[C@@H](C)C(=O)[C@H](C)[C@@H](O)[C@]1(C)O [ERYTHROMYCIN] | < 1 | > 128 | < 0.25 | < 0.25 | < 0.125 | < 0.125 | > 2 | > 2 | 1 (≈ 1.36 µM) | < 0.125 | < 0.25 | – | – | –
Cc1cc(O)c2c(c1)[C@@H]1OC(=O)[C@@H](CO)N1C1=C2C(=O)c2cccc(O[C@H]3C[C@@H](O)[C@@H](O)[C@H](C)O3)c2C1=O [JADOMYCIN DS] | 8 (≈ 15.3 µM) | 8 (≈ 15.3 µM) | 4 (≈ 7.64 µM) | 8 (≈ 15.3 µM) | 1 (≈ 1.91 µM) | 4 (≈ 7.64 µM) | > 128 | > 128 | > 128 | 16 (≈ 30.6 µM) | 16 (≈ 30.6 µM) | 16 (≈ 30.6 µM) | 32 (≈ 61.1 µM) | 2 (≈ 3.82 µM)
CC[C@H](C)[C@H]1C(=O)O[C@H]2c3cc(C)cc(O)c3C3=C(C(=O)c4c(O[C@H]5C[C@@H](O)[C@@H](O)[C@H](C)O5)cccc4C3=O)N12 [JADOMYCIN B] | 2 (≈ 3.64 µM) | < 1 | < 1 | 2 (≈ 3.64 µM) | < 1 | < 1 | > 128 | > 128 | 32 (≈ 58.2 µM) | 4 (≈ 7.28 µM) | 4 (≈ 7.28 µM) | 8 (≈ 14.6 µM) | 4 (≈ 7.28 µM) | 0.5 (≈ 0.91 µM)
Cc1cc(O)c2c(c1)[C@@H]1OC(=O)CN1C1=C2C(=O)c2cccc(O[C@H]3C[C@@H](O)[C@@H](O)[C@H](C)O3)c2C1=O [JADOMYCIN G] | 64 (≈ 130 µM) | 32 (≈ 64.8 µM) | 64 (≈ 130 µM) | 32 (≈ 64.8 µM) | 2 (≈ 4.05 µM) | 8 (≈ 16.2 µM) | > 128 | > 128 | > 128 | 64 (≈ 130 µM) | 64 (≈ 130 µM) | > 128 | > 128 | 32 (≈ 64.8 µM)
Cc1cc(O)c2c(c1)[C@@H]1OC(=O)[C@@H]([C@H](C)O)N1C1=C2C(=O)c2cccc(O[C@H]3C[C@@H](O)[C@@H](O)[C@H](C)O3)c2C1=O [JADOMYCIN DT] | 16 (≈ 29.8 µM) | 16 (≈ 29.8 µM) | 32 (≈ 59.5 µM) | 32 (≈ 59.5 µM) | 2 (≈ 3.72 µM) | 8 (≈ 14.9 µM) | > 128 | > 128 | > 128 | 64 (≈ 119 µM) | 64 (≈ 119 µM) | 32 (≈ 59.5 µM) | 32 (≈ 59.5 µM) | 4 (≈ 7.44 µM)
Cc1cc(O)c2c(c1)[C@@H]1OC(=O)[C@H]([C@H](C)O)N1C1=C2C(=O)c2cccc(O[C@H]3C[C@@H](O)[C@@H](O)[C@H](C)O3)c2C1=O [JADOMYCIN T] | 8 (≈ 14.9 µM) | 8 (≈ 14.9 µM) | 4 (≈ 7.44 µM) | 4 (≈ 7.44 µM) | < 1 | 2 (≈ 3.72 µM) | > 128 | > 128 | > 128 | 8 (≈ 14.9 µM) | 16 (≈ 29.8 µM) | 32 (≈ 59.5 µM) | 64 (≈ 119 µM) | 1 (≈ 1.86 µM)
Cc1cc(O)c2c(c1)[C@@H]1OC(=O)[C@H](Cc3ccc(O)cc3)N1C1=C2C(=O)c2cccc(O[C@H]3C[C@@H](O)[C@@H](O)[C@H](C)O3)c2C1=O [JADOMYCIN Y] | 8 (≈ 13.3 µM) | 8 (≈ 13.3 µM) | 4 (≈ 6.67 µM) | 4 (≈ 6.67 µM) | < 1 | 2 (≈ 3.34 µM) | > 128 | > 128 | > 128 | 8 (≈ 13.3 µM) | 16 (≈ 26.7 µM) | – | – | –
Cc1cc(O)c2c(c1)[C@@H]1OC(=O)[C@H](CO)N1C1=C2C(=O)c2cccc(O[C@H]3C[C@@H](O)[C@@H](O)[C@H](C)O3)c2C1=O [JADOMYCIN S] | – | – | 8 (≈ 15.3 µM) | 8 (≈ 15.3 µM) | 1 (≈ 1.91 µM) | 4 (≈ 7.64 µM) | > 128 | > 128 | > 128 | 16 (≈ 30.6 µM) | 32 (≈ 61.1 µM) | 32 (≈ 61.1 µM) | 32 (≈ 61.1 µM) | 0.5 (≈ 0.955 µM)
Cc1cc(O)c2c(c1)[C@@H]1NC(=O)C[C@@H](C(=O)O)N1C1=C2C(=O)c2cccc(O[C@H]3C[C@@H](O)[C@@H](O)[C@H](C)O3)c2C1=O [JADOMYCIN N] | 32 (≈ 58.1 µM) | 16 (≈ 29.1 µM) | 8 (≈ 14.5 µM) | 16 (≈ 29.1 µM) | < 1 | 8 (≈ 14.5 µM) | > 128 | > 128 | > 128 | 32 (≈ 58.1 µM) | 32 (≈ 58.1 µM) | 128 (≈ 233 µM) | > 128 | 16 (≈ 29.1 µM)
CSCC[C@@H]1C(=O)O[C@H]2c3cc(C)cc(O)c3C3=C(C(=O)c4c(O[C@H]5C[C@@H](O)[C@@H](O)[C@H](C)O5)cccc4C3=O)N12 [JADOMYCIN DM] | 2 (≈ 3.52 µM) | 4 (≈ 7.05 µM) | 32 (≈ 56.4 µM) | 16 (≈ 28.2 µM) | < 1 | 2 (≈ 3.52 µM) | > 128 | > 128 | > 128 | 16 (≈ 28.2 µM) | 64 (≈ 113 µM) | 16 (≈ 28.2 µM) | 32 (≈ 56.4 µM) | 2 (≈ 3.52 µM)
Cc1cc(O)c2c(c1)[C@@H]1OC(=O)[C@H](CC(C)C)N1C1=C2C(=O)c2cccc(O[C@H]3C[C@@H](O)[C@@H](O)[C@H](C)O3)c2C1=O [JADOMYCIN L] | < 1 | < 1 | 8 (≈ 14.6 µM) | 8 (≈ 14.6 µM) | < 1 | 4 (≈ 7.28 µM) | > 128 | > 128 | > 128 | 16 (≈ 29.1 µM) | 16 (≈ 29.1 µM) | 8 (≈ 14.6 µM) | 8 (≈ 14.6 µM) | 0.5 (≈ 0.91 µM)
Cc1cc(O)c2c(c1)[C@@H]1OC(=O)[C@H](Cc3ccccc3)N1C1=C2C(=O)c2cccc(O[C@H]3C[C@@H](O)[C@@H](O)[C@H](C)O3)c2C1=O [JADOMYCIN F] | 1 (≈ 1.71 µM) | 1 (≈ 1.71 µM) | 4 (≈ 6.85 µM) | 8 (≈ 13.7 µM) | < 1 | 2 (≈ 3.43 µM) | > 128 | > 128 | > 128 | 16 (≈ 27.4 µM) | 16 (≈ 27.4 µM) | 8 (≈ 13.7 µM) | 4 (≈ 6.85 µM) | 0.5 (≈ 0.857 µM)
